Measurements collected from several papers.
Action: inhibitor
HDAC6: Protein deacetylase HDAC6 (HDAC6, Homo sapiens, UniProt Q9UBN7)
Dihydroorotate dehydrogenase, mitochondrial, putative: Dihydroorotate dehydrogenase, mitochondrial, putative (Plasmodium vivax, UniProt A5K1N1)
KCNH2: Voltage-gated inwardly rectifying potassium channel KCNH2 (KCNH2, Homo sapiens, UniProt Q12809)

SMILES | target | test | conditions | IC50 [µM]
CC(C)c1cccc(OS(=O)(=O)Oc2cc(F)cc(C(=O)NO)c2)c1 | HDAC6 | enzyme activity, fluorescence | – | 0.832
COc1ccc2c(C(=S)N(C)CC(=O)O)cccc2c1C(F)(F)F | Aldo-keto reductase family 1 member B10 (AKR1B10, Homo sapiens, UniProt O60218) | enzyme activity | – | 0.057
Cn1nc2c(=O)n(C3CC3)ccc2c1[C@](O)(c1cnc(C(F)(F)F)c(Cl)c1)C(F)(F)F | Dihydroorotate dehydrogenase, mitochondrial, putative | enzyme activity, absorbance | – | 0.019
CC1(F)CN(C(=O)Cn2c(=O)c(C(=O)NCc3ccc(Cl)cc3)cc3nc(N4CCOC4=O)cnc32)C1 | KCNH2 | ion current, patch clamp | – | 5.62
Cc1c(C(=O)OC2CC2)nn(C)c1Cc1ccc(C(F)(F)F)nc1 | Dihydroorotate dehydrogenase, mitochondrial, putative | enzyme activity, absorbance | – | 0.016
COc1ccc(C[C@H]2COC(=O)[C@@H]2Cc2ccc(OCC(=O)Nc3ccc(C(=O)Nc4ccccc4N)cc3)c(OC)c2)cc1OC | HDAC6 | enzyme activity | – | > 10
O=c1oc(-c2ccco2)nc2ccccc12 | Prothrombin (F2, Homo sapiens, UniProt P00734) | enzyme activity, absorbance | pH 7.4 | > 50
CC1(F)CN(C(=O)Cn2c(=O)c(C(=O)NCc3ccc(Cl)cc3)cc3nccnc32)C1 | KCNH2 | ion current, patch clamp | – | 5.91
CN(C)C(=O)c1cc2cnc(Nc3ccc(N4CCNCC4)cn3)nc2n1C1CCCC1 | 3',5'-cyclic-AMP phosphodiesterase 4D (PDE4D, Homo sapiens, UniProt Q08499) | enzyme activity, TR-FRET | – | > 10
Cn1nc2c(=O)n(C3CC3)ncc2c1[C@](O)(c1cnc(C(F)(F)F)c(Cl)c1)C(F)(F)F | Dihydroorotate dehydrogenase, mitochondrial, putative | enzyme activity, absorbance | – | 0.017
O=C(NO)c1cccc(OS(=O)(=O)Oc2ccc(-c3cccc(C(F)(F)F)c3)cc2)c1 | HDAC6 | enzyme activity, fluorescence | – | 3.1
CCn1cnc2c([C@@](O)(CC)c3ccc(C(F)(F)F)nc3)n(C)nc2c1=O | Dihydroorotate dehydrogenase, mitochondrial, putative | enzyme activity, absorbance | – | 0.026
COc1cccc(OS(=O)(=O)Oc2cccc(C(=O)NO)c2)c1 | HDAC6 | enzyme activity, fluorescence | – | 0.092
CC[C@@](N)(c1cnc(C(F)(F)F)c(Cl)c1)c1c2ncn(C3CC3)c(=O)c2nn1C | Dihydroorotate dehydrogenase, mitochondrial, putative | enzyme activity, absorbance | – | 0.04
Cc1cc(C(C)(C)C)ccc1OS(=O)(=O)Oc1cc(F)cc(C(=O)NO)c1 | HDAC6 | enzyme activity, fluorescence | – | 3.21
Cn1nc2c(=O)n(C3CC3)cnc2c1[C@](O)(c1cnc(C(F)(F)F)c(Cl)c1)C(F)(F)F | Dihydroorotate dehydrogenase, mitochondrial, putative | enzyme activity, absorbance | – | 0.023
CNCCN1CCN(c2cnc3c(cc(C(=O)NCc4ccc(Cl)cc4)c(=O)n3CC(=O)N3CC(C)(F)C3)n2)C1=O | KCNH2 | ion current, patch clamp | – | > 40
Cc1cc(OS(=O)(=O)Oc2ccccc2)cc(C(=O)NO)c1 | HDAC6 | enzyme activity, fluorescence | – | 3.83
